Experimental data as given in ChEMBL document CHEMBL1275586, “Phenotypic susceptibility to bevirimat in isolates from HIV-1-infected patients without prior exposure to bevirimat” (Antimicrob Agents Chemother, 2010).

Legend:
Assay type in all cases: functional, MT2
[1] = system: Human immunodeficiency virus 1; test: Antiviral activity against Human immunodeficiency virus 1 isolate 22 harboring Gag-capsid V215L, H219Q, I223V, N252S, P255A, L268M and A340G mutant gene and Protease L19I, E35D, M36I, S37N, L63P, V77I and I93L mutant gene infected in human MT-2 cells by XTT-assay relative to wild-type
Outline: (§1)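 Patient Gag-protease (SfoI-XmaI) fragments were ligated into the pXXLAI backbone, with colonies pooled to keep quasispecies. Virus came from 293T transfection, harvested at 2 days. MT-2 infection at 37°C used an input giving XTT signal-to-noise of 2.5–4.0 (≈MOI 0.001). Cells at ≈17,000/well with drug dilutions, 5 days, 37°C; XTT 1 h, A450–650. EC50 from % cell death; fold change vs wild-type LAI.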

[2] = system: Human immunodeficiency virus 1; test: Antiviral activity against Human immunodeficiency virus 1 isolate 32 harboring Gag-capsid, I138L, A146P, I147L, V159I, V215L, I223A, N252S/N, T280V and S310T and protease R41K/R, I62V, L63P, V77I and I93L mutant gene infected in human MT-2 cells by XTT-assay relative to wild-type; outline: as §1
[3] = system: Human immunodeficiency virus 1; test: Antiviral activity against Human immunodeficiency virus 1 isolate 7 harboring Gag-capsid I138L, I147L, S173A, V215L, I223V, T242N, G248A, N252A, I126T, T280V and E312D mutant gene and protease K20R, M36I, R41K, M46I, L63Q, I64V, P79S, V82F and L90M mutant gene infected in human MT-2 cells by XTT-assay relative to wild-type; outline: as §1
[4] = system: Human immunodeficiency virus 1; test: Antiviral activity against Human immunodeficiency virus 1 isolate 8 harboring Gag-capsid V215T mutant gene and protease L10I, L24I, L33F, S37N, R41K, I54V, D60E, I62V, L63P, A71V, V77I, V82A and I84V mutant gene infected in human MT-2 cells by XTT-assay relative to wild-type; outline: as §1
[5] = system: Human immunodeficiency virus 1; test: Antiviral activity against Human immunodeficiency virus 1 isolate 21 harboring Gag-capsid I138L, A146P, I147L/I, V159I/V, E211D, V215L, N252H/N, R286K/R and K331R/K mutant gene and protease E35D, M36I, S37N, I62V and L63C mutant gene infected in human MT-2 cells by XTT-assay relative to wild-type; outline: as §1
[6] = system: Human immunodeficiency virus 1; test: Antiviral activity against Human immunodeficiency virus 1 isolate 26 harboring Gag-capsid I138L, A146S, I147L, E312D, A326S, L337M, and A340G mutant gene and protease T4S, L10F, V11L, I13V, I15V, K20A, V32I, L33F, M36I, S37D, K43T, M46I, I54L, I62V, L63P, A71I, I72K, G73T, I84V,I85V, L89V and L90M mutant gene infected in human MT-2 cells by XTT-assay relative to wild-type; outline: as §1
[7] = system: Human immunodeficiency virus 1; test: Antiviral activity against Human immunodeficiency virus 1 isolate 28 harboring Gag-capsid I138M mutant gene and protease L10I, I13V, L23I, L33F, S37N, M46I, I54V, K55R, R57K, Q58E, D60E, I62V, L63P, A71I, I72V, L76V, V77I, V82A, I84V, I85V, L89M, L90M and I93L mutant gene infected in human MT-2 cells by XTT-assay relative to wild-type; outline: as §1
[8] = system: Human immunodeficiency virus 1; test: Antiviral activity against Human immunodeficiency virus 1 isolate 36 harboring Gag-capsid I138L, A146P, S165N/S, E207D, V215L and E312D mutant gene and protease K14R/K, I15V, E35D, S37D, R57K/R and L63P mutant gene infected in human MT-2 cells by XTT-assay relative to wild-type; outline: as §1
[9] = system: Human immunodeficiency virus 1; test: Antiviral activity against Human immunodeficiency virus 1 isolate 5 harboring Gag-capsid I138M, V159I, T280V and S310T mutant gene and protease I13V, D30N, L33I, E35D, M36I, S37N, M46I/L, I54V, I62V, L63P, I66M/I, A71N/T, I72T/I, V82L/V, N88D, L90M and I93L/I mutant gene infected in human MT-2 cells by XTT-assay relative to wild-type; outline: as §1
[10] = system: Human immunodeficiency virus 1; test: Antiviral activity against Human immunodeficiency virus 1 isolate 9 harboring Gag-capsid I138L, A146S, I147L, V215L, N252H, T280A, A340G and E345D mutant gene and protease L10I, I13V, K20M, L33V, M36I, S37N, I54V, R57K, I62V, L63P, I66L, A71V, G73S, P79A, I84V and L90M mutant gene infected in human MT-2 cells by XTT-assay relative to wild-type; outline: as §1
[11] = system: Human immunodeficiency virus 1; test: Antiviral activity against Human immunodeficiency virus 1 isolate 30 harboring Gag-capsid I138L, V215L, R286K and Q311A mutant gene and protease I13V, E35D, S37N and L63P mutant gene infected in human MT-2 cells by XTT-assay relative to wild-type; outline: as §1
[12] = system: Human immunodeficiency virus 1; test: Antiviral activity against Human immunodeficiency virus 1 isolate 27 harboring Gag-capsid I138L, S173T/S, V215L, L268M, R275K/R, T280V, S310T, E319D and G357S and protease L10I, I15V, L19V, V32I, L33F, M46I, I54V, K55R, R57K, L63P, C67F, H69Q, A71V, G73C/G, V82A, L90M and Q92K mutant gene and deletion at A341 in Gag- capsid infected in human MT-2 cells by XTT-assay relative to wild-type; outline: as §1
[13] = system: Human immunodeficiency virus 1; test: Antiviral activity against Human immunodeficiency virus 1 isolate 1 harboring Gag-capsid I138L, V159I, E203D, V215L, I223V, T280V, E312D and V323I mutant gene and protease L10I, K20R, M36I, S37N, G48V, I54M, I62V, L63P, A71V, I72V, V82A, I84V, L90M and I93L/I mutant gene infected in human MT-2 cells by XTT-assay relative to wild-type; outline: as §1
[14] = system: Human immunodeficiency virus 1; test: Antiviral activity against Human immunodeficiency virus 1 isolate 10 harboring Gag-capsid I138L, I147L, V159I, V215L, G248A, I256V, T280V, R286K and N315H mutant gene and protease L10I, K20R, E35D, M36I, S37N, R41K, K45R, F53L, I54V, L63P, I64V, A71T, V82A, L90M and I93L mutant gene infected in human MT-2 cells by XTT-assay relative to wild-type; outline: as §1
[15] = system: Human immunodeficiency virus 1; test: Antiviral activity against Human immunodeficiency virus 1 isolate 33 harboring Gag-capsid I138L, V215L, V218P, H219Q, I223V, M228I, G248T, N252S, N253T, I256M, E312D and A326S mutant gene and protease T12S/T, I13V/I, I15V, L19I, S37T, L63V/A/P/L and I72V/I mutant gene infected in human MT-2 cells by XTT-assay relative to wild-type; outline: as §1
[16] = system: Human immunodeficiency virus 1; test: Antiviral activity against Human immunodeficiency virus 1 isolate 23 harboring Gag-capsid I138L, V215L, E319D, A340G, G357S and V362I mutant gene and protease L10V, V11L, V32I, L33F, E34Q, E35D, M36L, S37T, M46I, I47V, G48V, I54M, I62V, L63P, I64V, I72V, T74S, V77I, V82A, I84V and T91S mutant gene infected in human MT-2 cells by XTT-assay relative to wild-type; outline: as §1
[17] = system: Human immunodeficiency virus 1; test: Antiviral activity against Human immunodeficiency virus 1 isolate 24 harboring Gag-capsid I138L, V159I, V215L, I223A, T239S, N252S, T280V, R286K, S310T and V362I mutant gene and protease L10V, I13V, I15V, K20R, D30N, V32I, L33F, E35D, M36I, S37N, K43T, M46I, I47V, F53L, I54L, I62V, L63P, I66F, A71V, T74S, V82A, N88D, L89V, L90M and I93V mutant gene infected in human MT-2 cells by XTT-assay …
[18] = system: Human immunodeficiency virus 1; test: Antiviral activity against Human immunodeficiency virus 1 isolate 12 harboring Gag-capsid I138L E207D, V215L, V218P, H219Q, M228I, G248T, T280S, E312D, A340G, G357S and V362I mutant gene and protease S37N, I62V/I, L63P, I64L and V82I mutant gene infected in human MT-2 cells by XTT-assay relative to wild-type; outline: as §1
[19] = system: Human immunodeficiency virus 1; test: Antiviral activity against Human immunodeficiency virus 1 isolate 39 harboring Gag-capsid A146P, I147L, V215L, M228I, G248A, R286K, A326S, G357S and V362I mutant gene and protease K14R, E35D, M36I, S37N, R41K, K45R, D60E, I62V and I64V mutant gene infected in human MT-2 cells by XTT-assay relative to wild-type; outline: as §1
[20] = system: Human immunodeficiency virus 1; test: Antiviral activity against Human immunodeficiency virus 1 isolate 2 harboring Gag-capsid A146P, S173A, V215L, H219P, E230D, N252S, R264K, L268M and A340G mutant gene and protease L10I, I15V, K20R, M36I, S37N, M46I, L63P, T80A, V82A, N83H, I84V, I85T and L90M mutant gene infected in human MT-2 cells by XTT-assay relative to wild-type; outline: as §1
[21] = system: Human immunodeficiency virus 1; test: Antiviral activity against Human immunodeficiency virus 1 isolate 4 harboring Gag-capsid A146P, V159I, K162R, Q182S, T186I, V215L, I223G/V, N252G, P255A, E260D, E312D and G357S mutant gene and protease L10R, S37N, M46L, I62V, L63P, A71V, T74S, V82T, L90M and I93L mutant gene infected in human MT-2 cells by XTT-assay relative to wild-type; outline: as §1

For `Cc1cccc(C)c1OCC(=O)N[C@@H](Cc1ccccc1)[C@@H](O)C[C@H](Cc1ccccc1)NC(=O)[C@H](C(C)C)N1CCCNC1=O` [LOPINAVIR], the “fold change (FC)” value [1] was 0.9, the “fold change (FC)” value [2] was 0.5 and the “fold change (FC)” value [3] was 4.1. The “fold change (FC)” value [4] was 28.7, the “fold change (FC)” value [5] was 0.6 and the “fold change (FC)” value [6] was 46.5. The “fold change (FC)” value [7] was 99.3, the “fold change (FC)” value [8] was 1.1 and the “fold change (FC)” value [9] was 12.1. The “fold change (FC)” value [10] was 16.5, the “fold change (FC)” value [11] was 0.7 and the “fold change (FC)” value [12] was 29.2. For the same molecule, the “fold change (FC)” value [13] was 22.1, the “fold change (FC)” value [14] was 15.3 and the “fold change (FC)” value [15] was 1.6. For the same molecule, the “fold change (FC)” value [16] was 203, the “fold change (FC)” value [17] was 69 and the “fold change (FC)” value [18] was 1.1. The “fold change (FC)” value [19] was 0.8, the “fold change (FC)” value [20] was 15.5 and the “fold change (FC)” value [21] was 15.2.

In the case of `COC(=O)N[C@H](C(=O)N[C@@H](Cc1ccccc1)[C@@H](O)CN(Cc1ccc(-c2ccccn2)cc1)NC(=O)[C@@H](NC(=O)OC)C(C)(C)C)C(C)(C)C` [ATAZANAVIR], the “fold change (FC)” value [1] is reported as 1.3, the “fold change (FC)” value [2] is reported as 1.2 and the “fold change (FC)” value [3] is reported as 1. The “fold change (FC)” value [4] was 29, the “fold change (FC)” value [5] was 0.8 and the “fold change (FC)” value [6] was 571. The “fold change (FC)” value [7] was 14.4, the “fold change (FC)” value [8] was 1.3 and the “fold change (FC)” value [9] was 63.2. The “fold change (FC)” value [10] was 44.4, the “fold change (FC)” value [11] was 0.9 and the “fold change (FC)” value [12] was 52.1. For the same molecule, the “fold change (FC)” value [13] was 62.9, the “fold change (FC)” value [14] was 8.5 and the “fold change (FC)” value [15] was 1.8. The “fold change (FC)” value [16] was 521, the “fold change (FC)” value [17] was 590 and the “fold change (FC)” value [18] was 1.2. For the same molecule, the “fold change (FC)” value [19] was 1.4, the “fold change (FC)” value [20] was 10.7 and the “fold change (FC)” value [21] was 13.3.
